Test results: ChEMBL document CHEMBL1149846, “The role of lipophilicity in determining binding affinity and functional activity for 5-HT2A receptor ligands” (Bioorg Med Chem, 2008)
pKi: −log10 of the molar value.

Assays:
[1] = molecular target: 5-hydroxytryptamine receptor 2A (Rattus norvegicus) (UniProt P14842); assay: Antagonist activity at Sprague-Dawley rat 5HT2A receptor by drug discrimination assay; assay type: functional; settings: filed as antagonist
[2] = molecular target: T1, 5-hydroxytryptamine receptor 2A (Rattus norvegicus, UniProt P14842); assay: Displacement of [3H]ketanserin from 5HT2A receptor in Sprague-Dawley rat brain by liquid scintillation spectroscopy
T1 sequence (P14842 whole entry): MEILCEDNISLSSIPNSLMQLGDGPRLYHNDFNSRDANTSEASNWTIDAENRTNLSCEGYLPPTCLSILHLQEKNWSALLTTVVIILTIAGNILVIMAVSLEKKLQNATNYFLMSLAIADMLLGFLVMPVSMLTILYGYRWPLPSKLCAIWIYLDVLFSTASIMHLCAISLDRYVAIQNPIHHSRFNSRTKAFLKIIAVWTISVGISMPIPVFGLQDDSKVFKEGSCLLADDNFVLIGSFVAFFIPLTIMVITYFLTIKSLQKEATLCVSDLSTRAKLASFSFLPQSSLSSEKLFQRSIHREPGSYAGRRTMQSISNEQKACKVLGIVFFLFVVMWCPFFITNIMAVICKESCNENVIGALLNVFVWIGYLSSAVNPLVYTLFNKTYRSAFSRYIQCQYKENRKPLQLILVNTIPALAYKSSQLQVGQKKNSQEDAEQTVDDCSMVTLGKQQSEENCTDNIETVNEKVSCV

[3] = molecular target: T1, 5-hydroxytryptamine receptor 2A; assay: Displacement of [3H]MDL100907 from 5HT2A receptor in Sprague-Dawley rat brain by liquid scintillation spectroscopy
How it was run: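 Frontal cortex from male Sprague-Dawley rat brains, washed in 50 mM Tris-HCl pH 7.4 and resuspended in buffer with 0.5 mM Na2EDTA, 10.0 μM pargyline, 5.7 mM CaCl2 and 0.1% ascorbate. Cinanserin (10 μM) defined nonspecific binding. Bound label was collected by GF/C filtration and counted. Values from ≥3 experiments, each in triplicate.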

[4] = molecular target: 5-hydroxytryptamine receptor 2A (Rattus norvegicus) (UniProt P14842); assay: Agonist activity at Sprague-Dawley rat 5HT2A receptor by drug discrimination assay; assay type: functional; settings: filed as agonist

5-hydroxytryptamine receptor 2A (Rattus norvegicus), sequence (P14842 whole entry): as above

| Compound | Efficacy [1] | pKi [2] | pKi [3] | Efficacy [4] |
| --- | --- | --- | --- | --- |
| COc1cc(CCN)cc(OC)c1OCCc1ccccc1 | Antagonist | 7.23 |  |  |
| CC(N)Cc1c2ccccc2c(Br)c2ccccc12 (racemic) | Antagonist |  | 6.50 |  |
| COc1cc2c(cc1Br)OCCC(N)C2 (racemic) |  | 6.37 |  |  |
| CSc1cc(CC(C)N)c(SC)cc1C (racemic) | Antagonist | 6.75 |  |  |
| CN(C)CCc1c[nH]c2ccccc12 |  |  | 5.79 | Agonist |
| COc1cc(CC(C)N)c(OC)cc1C (racemic) [DOM] |  | 7.00 |  |  |
| COc1cc(CC(C)N)c(OC)cc1Br (racemic) |  |  |  | Agonist |
| CSc1c2c(c(CC(C)N)c3c1OCC3)CCO2 (racemic) |  |  | 6.32 |  |
| CN(C)CCc1c[nH]c2ccsc12 | Antagonist |  | 5.34 |  |
| NCCc1c2c(cc3c1OCC3)OCC2 |  |  |  | Agonist |
| CN(C)CCc1c[nH]c2cccc(O)c12 [PSILOCIN] |  |  | 6.49 | Agonist |
| NCCc1c2c(c(Br)c3c1OCC3)OCC2 |  |  |  | Agonist |
| Cc1nc2sccn2c(=O)c1CCN1CCC(=C(c2ccc(F)cc2)c2ccc(F)cc2)CC1 | Antagonist |  |  |  |
| CN(C)CCc1c[nH]c2sccc12 | Antagonist |  | 5.43 |  |
| CCc1cc(OC)c(CC(C)N)cc1OC (racemic) |  |  |  | Agonist |
| COc1cc(CC(C)N)c(OC)cc1I (racemic) |  | 7.72 |  | Agonist |
| CC(N)Cc1cc(F)c(Br)cc1F (racemic) | Antagonist |  | 5.60 |  |
| CC(N)Cc1c2c(c(Br)c3c1OCC3)OCC2 (racemic) |  |  |  | Agonist |
| COc1cc(C)cc(OC)c1CC(C)N (racemic) |  | 6.45 |  | Agonist |
| COc1cc(C(F)(F)F)c(OC)cc1CC(C)N (racemic) |  | 7.48 |  | Agonist |
| CC(N)Cc1c2ccoc2c(Br)c2ccoc12 (racemic) |  |  |  | Agonist |
| COc1cc(CCN)cc(OC)c1OC |  |  |  | Agonist |
